From PubChem
Only some compounds are listed: those with a hit (about 1.8% of all), similar ones and a draw of the others.
MC4R barr agon: agonists of human melanocortin 4 receptor (MC4R) beta-arrestin. P32245. activation, % at 8.9 µM. 0.98% of 360,000 active. U2OS MC4R beta-arrestin complementation, luminescence; percent of melanotan II response, DMSO zero;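 active means activation above a per-plate cutoff, the mean activation of sample wells on that plate plus 3 SD, cut at about 8% in these data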
Target sequence (P32245 whole entry, looked up): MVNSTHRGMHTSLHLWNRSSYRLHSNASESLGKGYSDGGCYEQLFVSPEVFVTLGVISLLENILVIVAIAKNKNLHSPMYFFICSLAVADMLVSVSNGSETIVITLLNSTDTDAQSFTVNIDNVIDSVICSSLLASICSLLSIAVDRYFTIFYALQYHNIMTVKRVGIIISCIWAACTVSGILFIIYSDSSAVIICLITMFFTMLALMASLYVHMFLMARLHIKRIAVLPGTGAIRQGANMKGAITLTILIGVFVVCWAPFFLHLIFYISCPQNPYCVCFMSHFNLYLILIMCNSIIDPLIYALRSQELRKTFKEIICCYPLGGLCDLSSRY
NOD2 RIPK2 PPI: inhibitors of human NOD2-RIPK2 interaction; O43353; CHO BLA complementation NOD2-RIPK2, CCF4 ratio; inhibition, % at 4.98 µM; 0.38% of 360,000 active; AID 624267; in the data active means inhibition above about 21%
TLR9-MyD88 inh: blocks human TLR9 binding to MyD88 | Q9NR96+Q99836 | 0.21% of 340,000 active | CHO BLA complementation TLR9-MyD88, CCF4 FRET ratio | inhibition, % at 4.98 µM;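 active means inhibition above the mean over all tested compounds plus 3 SD, cut at about 21% in these data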
TLR4 MyD88 comp: TLR4-MyD88 interaction inhibition in cells | inhibition, % at 8.4 µM | HeLa CL3-4 TLR4/MyD88 BLA complementation, FRET ratio | O00206+Q99836 | 0.18% of 200,000 active; in the data active means inhibition above about 25%
MC4R antagonist: human MC4R antagonism in cAMP assay; inhibition, % at 6.5 µM; 0.48% of 360,000 active; MC4R-expressing cells, MTII-stimulated cAMP, LANCE TR-FRET; P32245;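 active means inhibition above its plate's cutoff, the mean of tested wells on that plate plus 3 SD, cut at about 29% in these data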
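system = U2OS cells with stable human MC4R expression | also added = Melanotan II challenge after compound preincubation | dosing = one concentration, 6.5 µM nominal | incubation = compound 30 min, challenge 1 h, detection 1 h | measured by = TR-FRET with Eu-cAMP and labeled anti-cAMP, 671 nm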
MC4R barr conf: human MC4R beta-arrestin agonism confirmation; shares compounds with MC4R barr agon; U2OS MC4R beta-arrestin recruitment, luminescence; scaled DMSO 0%, Melanotan II 100%; activation, % at 8.9 µM; 31% of 2,400 active;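 active means mean activation across replicates above the hit cutoff set in the earlier primary screen, cut at about 8% in these data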
MOR DOR agonist: OPRM1-OPRD1 heterodimer agonism counter-screen; shares compounds with MC4R barr agon; AID 602194; 5.8% of 2,400 active; U2OS PathHunter beta-arrestin, beta-gal luminescence; percent of deltorphin B response, DMSO zero; activation, % at 9.2 µM;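 active means mean activation across replicates exceeds the hit threshold derived in the earlier primary screen, cut at about 18% in these data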
A number is an active result; n = inactive; x = no result given.

SMILES	MC4R barr agon	NOD2 RIPK2 PPI	TLR9-MyD88 inh	TLR4 MyD88 comp	MC4R antagonist	MC4R barr conf	MOR DOR agonist
CCCCCCN1C[C@@H](O)[C@H](n2cc(COC(=O)c3ccccc3)nn2)C[C@@H]1c1ccc(OC)cc1	n	n	n	x	n	x	x
COc1cccc(-c2csc(N3CCN(C(=S)Nc4ccccc4C)CC3)n2)c1	n	n	n	n	n	x	x
CCOC(=O)c1ccc(NC(=S)Nc2cccc(C)n2)cc1	21.9	n	n	n	n	n	n
C/C(=N\NC1=NCCN1)c1ccc(N)c([N+](=O)[O-])c1	n	n	n	x	n	x	x
COc1ccc(N(C(=O)c2cnccn2)C(C(=O)NC2CCCCC2)c2ccc(O)cc2)cc1 (centres undefined)	n	n	n	n	n	x	x
COc1ccccc1-c1cc(NC(C)=O)c2ncc(-c3cccc(C(C)=O)c3)n2c1	11.1	n	x	x	n	17.5	n
S=c1[nH]nc(-c2cc(-c3ccccc3)n[nH]2)n1/N=C/c1ccc(Br)s1	33	n	n	x	n	n	n
CCc1ccc(-n2nc3ccc(NC(=O)c4ccc5c(c4)OCO5)cc3n2)cc1	11	n	n	n	n	n	n
COc1ccccc1COCC(O)CNCCc1ccc(C(F)(F)F)cc1 (centres undefined)	10.8	n	n	x	n	n	n
O=C(NC(=S)Nc1ccc(N2CCOCC2)cc1)c1ccc(Cl)cc1	13.9	n	n	n	n	n	n
CCOC(=O)CCC(=O)Nc1ccc(S(=O)(=O)N2CCCC2)cc1	n	n	n	n	n	x	x
Cc1ccc(-n2nnnc2SCC(=O)Nc2ccccc2-c2ccccc2)cc1C	n	n	n	n	n	x	x
Cc1ccc(C)c(C(=O)COC(=O)CN2C(=O)C3C4C=CC(C4)C3C2=O)c1 (centres undefined)	n	n	n	x	n	x	x
CCCCn1nnnc1C(c1ccccc1)N1CCN(c2cccc(C(F)(F)F)n2)CC1 (centres undefined)	x	n	x	x	x	x	x
Cc1ccc2sc(N(CCCN(C)C)C(=O)CN3C(=O)c4ccccc4C3=O)nc2c1C	18	n	n	n	n	19	n
Cc1cccc(C)c1NC(=O)Nc1nnc([C@H]2C[C@H](O)[C@@H](CO)O2)s1	n	n	x	x	n	x	x
Cc1cc(C)c(OCC(=O)OCC(=O)NCC2CCCCC2)c(C)c1	n	n	n	x	n	x	x
COc1ccc2nc(NC(=O)CSc3nc4cccnc4n3C)sc2c1	17	n	n	n	n	37	n
O=C(/C=C/c1ccc(Cl)cc1)Nc1ccccc1N1CCOCC1	9.7	n	n	n	n	n	n
O=c1[nH]cc(S(=O)(=O)N2CCOCC2)c(=O)[nH]1	n	n	n	x	n	x	x
Cc1cc(Cl)c(S(=O)(=O)N2CCN(c3cccc(C)c3C)CC2)cc1OCC(N)=O	14	n	n	n	n	n	n
CC(NC(=O)COC(=O)c1cc2ccccc2cc1O)c1ccccc1 (centres undefined)	18	n	n	x	n	12	n
NS(=O)(=O)c1ccc(CCNc2nc3c(-c4cccc(F)c4)nnn3c3ccccc23)cc1	14.6	n	n	n	n	10.7	n
CCn1c(SCC(=O)c2ccc(O)c(O)c2)nnc1-c1ccc(C)cc1	n	n	n	n	n	x	x
Cn1c(=O)c2cc(NC(=O)Cc3cccnc3)ccc2n1-c1ccc2ccccc2c1	n	n	x	x	n	x	x
SMILES	MC4R barr agon	NOD2 RIPK2 PPI	TLR9-MyD88 inh	TLR4 MyD88 comp	MC4R antagonist	MC4R barr conf	MOR DOR agonist
CCCCCCOc1ccc(N2C(=O)CC(S/C(N)=N/N=C(\C)c3cccs3)C2=O)cc1 (centres undefined)	21	n	n	n	n	15	n
Cc1ccsc1/C=N/n1c(-c2cc(-c3ccccc3)n[nH]2)n[nH]c1=S	12	n	n	x	n	n	n
O=[N+]([O-])c1ccc(Cl)cc1Sc1nc2ccccc2o1	n	n	n	n	n	x	x
O=c1[nH]c(SCCOc2cccc3ccccc23)nc2ccccc12	10	n	n	n	n	n	n
NC(c1csc(NC(=O)Nc2ccccc2)n1)C1CCCCC1 (centres undefined)	n	n	x	x	n	x	x
Cc1cc(C(=O)COC(=O)CNC(=O)c2ccc(Cl)c(Cl)c2)c(C)n1Cc1ccco1	12	n	n	n	n	n	n
Cc1ccc(S(=O)(=O)N2C(=O)C(c3ccccc3)SC2=Nc2ccccc2)cc1 (centres undefined)	n	n	n	n	n	x	x
COc1ccc(CN2CCNC(=O)C2CC(=O)NCCC2=CCCCC2)c(F)c1 (centres undefined)	n	n	n	x	n	x	x
c1ccc(Cn2nnc3c(Nc4ccc5c(c4)OCO5)nc(C4CC4)nc32)cc1	17.6	n	n	n	n	n	n
CCn1c(CCNC(=O)c2ccc(Cl)c(Cl)c2)nnc1SCCOc1ccc(OC)cc1	11	n	n	n	n	n	n
Cc1ccc(C(=O)N2CCC(C)CC2)cc1NC1=NC2CS(=O)(=O)CC2S1 (centres undefined)	n	n	n	x	n	x	x
COc1ccc(-c2noc(N3CCC(C(=O)Nc4ccc(OC)c(OC)c4)CC3)n2)cc1	13	n	n	x	n	n	n
CC1CCC(C(C)C)C(OC(=O)COC(=O)c2cccn2C)C1 (centres undefined)	n	n	n	n	n	x	x
O=C(CSc1nnnn1-c1ccccc1)Nc1nsc(-c2ccc(Cl)cc2)n1	16	n	n	n	n	n	n
COc1cccc(C(=O)Nc2ccc(-c3nc4ccccc4o3)c(O)c2)c1	11	n	n	n	n	n	n
O=C1CC2(CCN(S(=O)(=O)c3ccccc3F)CC2)Oc2ccccc21	n	n	n	x	n	x	x
CC(=O)Nc1ccc(NC(=S)NC(=O)c2ccc(-c3ccccc3)cc2)cc1	36.2	n	x	x	n	n	n
COc1ccc(CCN2C(=O)c3ccncc3C2=O)cc1OC	14	n	n	n	n	n	n
O=C(NCc1ccco1)c1cc(S(=O)(=O)N2CCCc3ccccc32)ccc1Cl	n	n	n	n	n	x	x
O=C(COc1ccc2c(c1)OCO2)Nc1ccc2c(c1)oc1ccccc12	22.2	n	n	n	n	21.0	n
CC(C)Oc1ccccc1/C=N/NC(=O)C1CC1	n	n	x	x	n	x	x
CCCNC(=O)c1ccc(-c2nc3ccccc3s2)s1	11	n	n	n	n	n	n
Cc1ccccc1NC(=O)c1cn(-c2ccccc2)nc1-c1ccccc1	n	n	n	n	n	x	x
O=C(NCc1ccccc1Cl)[C@H]1CCCN1C(=O)[C@H]1CCCN1C(=O)c1cccc2ccccc12	x	n	x	x	x	x	x
CC(C)Oc1ccc(C(=O)OCC(=O)NC(=O)NC2CCCC2)cc1	n	n	n	x	n	x	x
O=C(Nc1nnc(CC(c2ccccc2)c2ccccc2)s1)c1ccco1	19.9	n	n	n	n	n	n
